From ChEMBL document CHEMBL4251549, “Design, synthesis and biological evaluation of nitrogen-containing macrocyclic bisbibenzyl derivatives as potent anticancer agents by targeting the lysosome” (Eur J Med Chem, 2017)
Structures can show the parent of a compound that is named as a salt.

Columns and labels:
Format in all cases: functional, cell-based
A549 = assay: Antiproliferative activity in human A549 cells after 48 hrs by MTT assay; settings: A549, 48 h
In short: (§1)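 Cells exposed to compound for 48 h. Viability read by MTT, with absorbance of the solubilised MTT product at 570 nm. IC50 derived from at least three independent experiments.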

K562 = assay: Antiproliferative activity in human K562 cells after 48 hrs by MTT assay; settings: K562, 48 h; in short: as §1
MCF7 = assay: Antiproliferative activity in human MCF7 cells after 48 hrs by MTT assay; settings: MCF7, 48 h; in short: as §1

SMILES | IC50 (A549) [µM] | IC50 (K562) [µM] | IC50 (MCF7) [µM]
c1cc2c(c(OCCCN3CCCC3)c1)-c1ccc(cc1OCCCN1CCCC1)CCc1ccc(OCCCN3CCCC3)c(c1)Oc1ccc(cc1)CC2 | 1.67 | 2.13 | 2.12
COCCN(CCOC)Cc1ccc2c(c1O)-c1ccc(cc1O)CCc1ccc(O)c(c1)Oc1ccc(cc1)CC2 | > 20 | > 20 | > 20
c1cc2c(c(OCCN3CCCCCC3)c1)-c1ccc(cc1OCCN1CCCCCC1)CCc1ccc(OCCN3CCCCCC3)c(c1)Oc1ccc(cc1)CC2 | 0.53 | 0.26 | 0.66
COc1cccc2c1C(=O)c1c(O)c3c(c(O)c1C2=O)C[C@@](O)(C(=O)CO)C[C@@H]3O[C@H]1C[C@H](N)[C@H](O)[C@H](C)O1 [DOXORUBICIN HYDROCHLORIDE] | 1.45 | 0.61 | 2.3
CC(C)(C)OC(=O)N1CCN(Cc2cc3cc(c2O)Oc2ccc(cc2)CCc2ccc(CN4CCN(C(=O)OC(C)(C)C)CC4)c(O)c2-c2ccc(cc2O)CC3)CC1 | > 20 | > 20 | > 20
COCCN(CCOC)Cc1cc2cc(c1O)Oc1ccc(cc1)CCc1ccc(CN(CCOC)CCOC)c(O)c1-c1ccc(cc1O)CC2 | > 20 | > 20 | > 20
Oc1ccc2cc1Oc1ccc(cc1)CCc1ccc(CN3CCN(Cc4ccccc4)CC3)c(O)c1-c1ccc(cc1O)CC2 | > 20 | > 20 | > 20
CCN(CC)CCOc1cccc2c1-c1ccc(cc1O)CCc1ccc(O)c(c1)Oc1ccc(cc1)CC2 | 1.87 | 2.23 | 2.73
CN(C)Cc1cc2cc(c1O)Oc1ccc(cc1)CCc1ccc(CN(C)C)c(O)c1-c1ccc(cc1O)CC2 | 4.81 | 2.84 | 4.22
c1cc2c(c(OCCN3CCCCC3)c1)-c1ccc(cc1OCCN1CCCCC1)CCc1ccc(OCCN3CCCCC3)c(c1)Oc1ccc(cc1)CC2 | 0.97 | 0.56 | 0.24
CCN(CC)CCOc1ccc2cc1Oc1ccc(cc1)CCc1cccc(OCCN(CC)CC)c1-c1ccc(cc1OCCN(CC)CC)CC2 | 0.78 | 0.65 | 0.56
Oc1cc2ccc1-c1c(ccc(CN3CCSCC3)c1O)CCc1ccc(cc1)Oc1cc(cc(CN3CCSCC3)c1O)CC2 | 10.2 | 8.35 | 9.25
Oc1ccc2cc1Oc1ccc(cc1)CCc1ccc(CN3CCOCC3)c(O)c1-c1ccc(cc1O)CC2 | > 20 | > 20 | > 20
COc1ccc(N2CCN(Cc3cc4cc(c3O)Oc3ccc(cc3)CCc3ccc(CN5CCN(c6ccc(OC)cc6)CC5)c(O)c3-c3ccc(cc3O)CC4)CC2)cc1 | > 20 | > 20 | > 20
CCN(CC)Cc1ccc2c(c1O)-c1ccc(cc1O)CCc1ccc(O)c(c1)Oc1ccc(cc1)CC2 | 5.74 | 7.86 | 7.59
CN(C)CCCOc1cccc2c1-c1ccc(cc1O)CCc1ccc(O)c(c1)Oc1ccc(cc1)CC2 | 1.99 | 2.61 | 3.25
Oc1cc2ccc1-c1c(ccc(CN3CCC(O)CC3)c1O)CCc1ccc(cc1)Oc1cc(cc(CN3CCC(O)CC3)c1O)CC2 | 3.26 | 2.56 | 3.95
Nc1cc2cc(c1O)Oc1ccc(cc1)CCc1cccc(O)c1-c1ccc(cc1O)CC2 | > 20 | > 20 | > 20
CN1CCN(Cc2cc3cc(c2O)Oc2ccc(cc2)CCc2ccc(CN4CCN(C)CC4)c(O)c2-c2ccc(cc2O)CC3)CC1 | 2.16 | 3.32 | 2.89
CC(=O)Nc1cc2cc(c1O)Oc1ccc(cc1)CCc1cccc(O)c1-c1ccc(cc1O)CC2 | > 20 | > 20 | > 20
CN(C)c1cc2cc(c1O)Oc1ccc(cc1)CCc1cccc(O)c1-c1ccc(cc1O)CC2 | > 20 | > 20 | > 20
CC(=O)Nc1cc2cc(c1OC(C)=O)Oc1ccc(cc1)CCc1cccc(OC(C)=O)c1-c1ccc(cc1OC(C)=O)CC2 | > 20 | > 20 | > 20
